Reference: ChEMBL document CHEMBL1138049, “Evaluation of small-molecule modulators of the luteinizing hormone/choriogonadotropin and thyroid stimulating hormone receptors: structure-activity relationships and selective binding patterns” (J Med Chem, 2006)

Key:
[1] = molecular target: Lutropin-choriogonadotropic hormone receptor (Homo sapiens) (UniProt P22888); assay: Agonist activity at LHCGR expressed in HEK293 EM cells measured by intracellular cAMP accumulation relative to LH; type: functional, cell-based
Chain of Lutropin-choriogonadotropic hormone receptor (Homo sapiens) (P22888 whole entry): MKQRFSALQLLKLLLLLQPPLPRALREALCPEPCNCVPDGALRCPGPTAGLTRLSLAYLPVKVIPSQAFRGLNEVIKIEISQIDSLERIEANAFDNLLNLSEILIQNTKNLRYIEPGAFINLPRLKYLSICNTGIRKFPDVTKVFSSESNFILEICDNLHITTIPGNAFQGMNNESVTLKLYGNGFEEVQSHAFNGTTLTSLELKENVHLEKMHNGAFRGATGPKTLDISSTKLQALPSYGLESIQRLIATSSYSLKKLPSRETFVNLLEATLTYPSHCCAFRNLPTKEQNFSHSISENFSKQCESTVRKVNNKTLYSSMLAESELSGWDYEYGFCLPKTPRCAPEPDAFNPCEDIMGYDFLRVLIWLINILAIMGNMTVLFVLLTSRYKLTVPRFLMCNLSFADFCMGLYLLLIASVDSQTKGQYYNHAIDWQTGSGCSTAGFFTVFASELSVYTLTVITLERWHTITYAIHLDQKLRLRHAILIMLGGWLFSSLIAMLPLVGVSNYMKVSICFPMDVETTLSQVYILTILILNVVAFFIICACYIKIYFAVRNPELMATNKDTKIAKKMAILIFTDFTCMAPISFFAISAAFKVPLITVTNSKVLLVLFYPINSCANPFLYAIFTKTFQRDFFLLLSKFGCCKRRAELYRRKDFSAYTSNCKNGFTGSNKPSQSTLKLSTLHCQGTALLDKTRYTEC
In short: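 Human LHCGR stably expressed in HEK 293 EM cells, cultured 48 h, then incubated 1 h in serum-free DMEM with 1 mM IBMX and compound (0-100 µM) at 5% CO₂. Cells were lysed and cAMP measured by enzyme immunoassay. […] Efficacy is % of maximal response to human LH (1000 ng/ml). Two independent experiments, each in duplicate.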

[2] = molecular target: Thyrotropin receptor (Homo sapiens) (UniProt P16473); assay: Agonist activity at TSHR expressed in HEK293 EM cells measured by intracellular cAMP accumulation relative to TSH; type: functional, cell-based
Chain of Thyrotropin receptor (Homo sapiens) (P16473 whole entry): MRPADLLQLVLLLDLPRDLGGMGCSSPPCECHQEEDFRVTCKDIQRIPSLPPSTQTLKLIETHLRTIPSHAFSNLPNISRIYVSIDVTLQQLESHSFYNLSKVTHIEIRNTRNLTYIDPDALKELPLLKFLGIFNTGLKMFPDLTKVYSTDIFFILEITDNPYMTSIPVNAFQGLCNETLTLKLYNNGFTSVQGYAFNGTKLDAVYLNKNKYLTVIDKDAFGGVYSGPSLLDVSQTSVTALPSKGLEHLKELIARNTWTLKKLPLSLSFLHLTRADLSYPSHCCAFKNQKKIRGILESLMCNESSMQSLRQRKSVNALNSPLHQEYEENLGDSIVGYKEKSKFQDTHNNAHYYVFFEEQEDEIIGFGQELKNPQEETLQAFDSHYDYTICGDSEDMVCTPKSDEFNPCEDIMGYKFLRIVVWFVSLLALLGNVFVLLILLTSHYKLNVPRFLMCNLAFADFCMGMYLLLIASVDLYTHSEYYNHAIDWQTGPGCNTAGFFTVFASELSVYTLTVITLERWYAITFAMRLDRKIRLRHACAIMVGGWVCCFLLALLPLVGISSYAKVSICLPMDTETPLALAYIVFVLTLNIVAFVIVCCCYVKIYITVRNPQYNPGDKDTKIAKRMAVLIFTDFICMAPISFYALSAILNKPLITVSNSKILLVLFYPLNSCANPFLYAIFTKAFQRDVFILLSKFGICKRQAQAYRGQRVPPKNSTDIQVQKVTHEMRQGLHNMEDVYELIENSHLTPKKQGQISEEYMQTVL
In short: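 Human TSHR stably expressed in HEK 293 EM cells, cultured 48 h, then incubated 1 h in serum-free DMEM with 1 mM IBMX and compound (0-100 µM) at 5% CO₂. Lysates assayed for cAMP by enzyme immunoassay. […] Maximal response expressed as % of bovine TSH response, reference 100 mU/mL. Two independent experiments in duplicate.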

Efficacy [1]	Efficacy [2]	Compound
46.3%	–	COc1cccc(-c2nc(SC)nc3sc(C(=O)NC(C)(C)C)c(N)c23)c1F
11%	4%	COc1cccc(-c2nc(SC)nc3sc(C(=O)N(C)C)c(N)c23)c1
50.1%	3%	COc1cccc(-c2nc(SC)nc3sc(C(=O)NC(C)(C)C)c(N)c23)c1OC
–	8.1%	CSc1nc(-c2cccc(F)c2)c2c(N)c(C(=O)NC(C)(C)C)sc2n1
2.4%	1.9%	COc1cccc(-c2nc(SC)nc3sc(C(=O)NNC(=O)OC(C)(C)C)c(N)c23)c1
47.8%	3.6%	COc1cccc(-c2nc(SC)nc3sc(C(=O)N(C)C(C)(C)C)c(N)c23)c1
45.8%	23.4%	COc1cccc(-c2nc(SC)nc3sc(C(=O)NC(C)(C)C)c(N)c23)c1
8.5%	6.1%	COc1cccc(-c2nc(SC)nc3sc(C(=O)NN)c(N)c23)c1
20.3%	3.6%	COc1cccc(-c2nc(SC)nc3sc(C(=O)NCC#N)c(N)c23)c1
25.6%	4.3%	COc1cccc(-c2nc(SC)nc3sc(C(=O)NCCc4ccccc4)c(N)c23)c1
7.8%	3%	COc1cccc(-c2nc(SC)nc3sc(C(=O)NCc4ccccc4)c(N)c23)c1
63.9%	11.2%	CSc1nc(-c2cccc(O)c2)c2c(N)c(C(=O)NC(C)(C)C)sc2n1
26.9%	2.3%	CCNC(=O)c1sc2nc(SC)nc(-c3cccc(OC)c3)c2c1N
6%	6.4%	COc1cccc(-c2nc(SC)nc3sc(C(=O)NNC(C)(C)C)c(N)c23)c1
20.5%	2.9%	COc1cccc(-c2nc(SC)nc3sc(C(=O)NCCO)c(N)c23)c1
4.2%	1.5%	CCOC(=O)c1sc2nc(SC)nc(-c3cccc(OC)c3)c2c1N
23.8%	–	COc1cccc(-c2nc(SC)nc3sc(C(=O)OC(C)(C)C)c(N)c23)c1
